Reference: the M2OR odorant receptor database

Tests used:
Conditions in all cases: stereoisomer not certain
OR1N1 (Homo sapiens) = target: T1, OR1N1 (Homo sapiens) (UniProt Q8NGS0)
T1 sequence (whole entry): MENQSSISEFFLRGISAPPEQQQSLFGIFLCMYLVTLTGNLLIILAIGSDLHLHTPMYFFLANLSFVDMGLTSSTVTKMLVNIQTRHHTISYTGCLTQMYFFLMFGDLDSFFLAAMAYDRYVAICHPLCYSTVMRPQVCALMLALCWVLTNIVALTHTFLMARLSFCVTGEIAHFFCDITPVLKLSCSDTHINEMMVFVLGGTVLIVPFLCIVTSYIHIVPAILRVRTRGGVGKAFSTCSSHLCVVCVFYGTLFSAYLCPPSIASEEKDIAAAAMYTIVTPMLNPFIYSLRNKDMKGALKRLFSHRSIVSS
Procedure, shortened: (§1)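 Values were gathered from published papers (main text and supplementary material), with extra details requested from the original authors when needed, and checked for typos and inconsistencies. Each receptor–molecule pair is called responsive (active) if the original authors judged the measured signal statistically different from baseline, and non-responsive (inactive) otherwise. Assay methods varied by source, often transient mammalian cell-line luciferase assays. Recorded details include cell line, G-protein, co-transfected protein and tags.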

OR1N2 = system: OR1N2
Procedure, shortened: as §1

OR1P1 (Homo sapiens) = OR1P1 (Homo sapiens) (UniProt Q8NH06)
Procedure, shortened: as §1

OR1Q1 (Homo sapiens) = OR1Q1 (Homo sapiens) (UniProt Q15612)
Procedure, shortened: as §1

OR1S1 (Homo sapiens) = OR1S1 (Homo sapiens) (UniProt Q8NH92)
Procedure, shortened: as §1

OR1S2 (Homo sapiens) = OR1S2 (Homo sapiens) (UniProt Q8NGQ3)
Procedure, shortened: as §1

OR1N2 W37R = system: OR1N2 W37R
Procedure, shortened: as §1

OR1Q1 = system: OR1Q1
Procedure, shortened: as §1

OR1S2 E17G = system: OR1S2 E17G
Procedure, shortened: as §1

OR1S2 V225T G240R = system: OR1S2 V225T G240R
Procedure, shortened: as §1

Measured: odorant receptor agonist call

Chain of OR1Q1 (Homo sapiens) (Q15612 whole entry): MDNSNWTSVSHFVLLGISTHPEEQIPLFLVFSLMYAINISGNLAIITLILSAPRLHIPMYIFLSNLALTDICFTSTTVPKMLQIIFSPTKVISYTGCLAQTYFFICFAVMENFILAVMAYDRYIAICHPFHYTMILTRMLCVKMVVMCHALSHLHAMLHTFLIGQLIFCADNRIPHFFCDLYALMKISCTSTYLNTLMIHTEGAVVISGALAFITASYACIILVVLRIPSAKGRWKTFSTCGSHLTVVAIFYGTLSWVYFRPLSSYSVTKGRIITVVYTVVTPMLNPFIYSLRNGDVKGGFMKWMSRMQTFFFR
Chain of OR1S2 (Homo sapiens) (Q8NGQ3 whole entry): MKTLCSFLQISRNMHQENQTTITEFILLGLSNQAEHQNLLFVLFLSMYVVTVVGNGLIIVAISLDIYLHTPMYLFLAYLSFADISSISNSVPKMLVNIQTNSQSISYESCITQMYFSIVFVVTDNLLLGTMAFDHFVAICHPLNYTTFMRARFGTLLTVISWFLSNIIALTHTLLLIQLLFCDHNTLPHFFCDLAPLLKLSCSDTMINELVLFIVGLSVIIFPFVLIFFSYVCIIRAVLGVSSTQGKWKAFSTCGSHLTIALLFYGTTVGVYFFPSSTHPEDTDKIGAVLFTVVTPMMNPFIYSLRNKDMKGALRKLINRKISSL
Chain of OR1S1 (Homo sapiens) (Q8NH92 whole entry): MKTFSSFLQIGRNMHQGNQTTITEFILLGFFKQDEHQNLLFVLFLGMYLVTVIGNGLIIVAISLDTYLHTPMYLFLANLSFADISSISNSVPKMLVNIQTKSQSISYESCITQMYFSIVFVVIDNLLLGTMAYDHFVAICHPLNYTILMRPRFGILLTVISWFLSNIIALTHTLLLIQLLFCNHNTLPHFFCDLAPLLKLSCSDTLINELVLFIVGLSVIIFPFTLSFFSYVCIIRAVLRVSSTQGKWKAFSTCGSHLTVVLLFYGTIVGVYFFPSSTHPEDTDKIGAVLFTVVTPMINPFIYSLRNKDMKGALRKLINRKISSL
Chain of OR1N2 (as listed by the source): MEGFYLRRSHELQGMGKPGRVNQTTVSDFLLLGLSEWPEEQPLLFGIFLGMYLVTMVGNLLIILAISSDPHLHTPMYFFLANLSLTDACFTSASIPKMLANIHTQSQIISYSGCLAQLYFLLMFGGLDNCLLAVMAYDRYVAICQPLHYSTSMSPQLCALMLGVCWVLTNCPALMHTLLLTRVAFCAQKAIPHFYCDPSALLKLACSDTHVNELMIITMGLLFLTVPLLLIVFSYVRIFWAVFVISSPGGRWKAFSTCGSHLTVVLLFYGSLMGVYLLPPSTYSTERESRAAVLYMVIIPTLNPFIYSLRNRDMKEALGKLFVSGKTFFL
Chain of OR1P1 (Homo sapiens) (Q8NH06 whole entry K185A): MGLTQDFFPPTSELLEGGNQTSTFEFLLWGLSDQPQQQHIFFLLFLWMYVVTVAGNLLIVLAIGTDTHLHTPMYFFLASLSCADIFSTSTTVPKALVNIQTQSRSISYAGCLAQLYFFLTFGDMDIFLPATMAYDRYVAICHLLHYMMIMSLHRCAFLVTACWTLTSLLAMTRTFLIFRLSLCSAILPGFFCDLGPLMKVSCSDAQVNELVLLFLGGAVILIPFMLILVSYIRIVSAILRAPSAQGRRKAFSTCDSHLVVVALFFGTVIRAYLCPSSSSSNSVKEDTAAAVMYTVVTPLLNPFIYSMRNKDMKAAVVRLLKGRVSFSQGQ
Chain of OR1S2 E17G (as listed by the source, stated change not applied): as the sequence (Q8NGQ3 whole entry) above, with E17G counted along it
Chain of OR1Q1 (as listed by the source): as the sequence (Q15612 whole entry) above, with Q24R, I163M counted along it
Chain of OR1N2 W37R (as listed by the source, stated change not applied): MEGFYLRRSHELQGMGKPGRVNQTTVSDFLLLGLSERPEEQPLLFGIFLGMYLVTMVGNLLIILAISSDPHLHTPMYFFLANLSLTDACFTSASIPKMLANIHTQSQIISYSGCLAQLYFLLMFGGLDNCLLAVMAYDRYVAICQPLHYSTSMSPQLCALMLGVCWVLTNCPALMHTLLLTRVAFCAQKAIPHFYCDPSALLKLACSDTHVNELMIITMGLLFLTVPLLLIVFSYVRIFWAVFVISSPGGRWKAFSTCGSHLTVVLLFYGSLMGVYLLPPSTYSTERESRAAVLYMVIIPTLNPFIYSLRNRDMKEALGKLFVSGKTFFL

Cc1c([N+](=O)[O-])c(C)c([N+](=O)[O-])c(C(C)(C)C)c1[N+](=O)[O-]
inactive: OR1N1 (Homo sapiens) | OR1N2 | OR1P1 (Homo sapiens) | OR1Q1 (Homo sapiens) | OR1S1 (Homo sapiens) | OR1S2 (Homo sapiens)

c1ccncc1
inactive: OR1N1 (Homo sapiens)

C=CCOC(=O)Cc1ccccc1
inactive: OR1N1 (Homo sapiens) | OR1N2 W37R | OR1N2 | OR1Q1 (Homo sapiens) | OR1Q1 | OR1S1 (Homo sapiens) | OR1S2 (Homo sapiens) | OR1S2 E17G | OR1S2 V225T G240R
